Laboratory results as given in ChEMBL document CHEMBL1138552, “Synthesis of modified pyrimidine bases and positive impact of chemically reactive substituents on their in vitro antiproliferative activity” (Eur J Med Chem, 2009).
pIC50: −log10 of the molar value.

Assays:
MIA PaCa-2 = test: Growth inhibition of human MIAPaCa2 cells after 72 hrs by MTT assay; format: functional, cell-based; settings: MIA PaCa-2, 72 h
Method in brief: (§1)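 Cells were seeded on day 0 at 1 × 10⁴–3 × 10⁴ cells/mL according to doubling time. Compound was added in 10-fold dilutions (10⁻⁸–10⁻⁴ M) from DMSO stocks (final DMSO ≤0.25%, solvent control run) and incubated 72 h. Percentage of growth was calculated, four parallel samples in three experiments. IC50 was derived by linear regression between the concentrations bracketing PG 50; if none fell below, the result was reported as >highest concentration.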

NCI-H460 = test: Growth inhibition of human H460 cells after 72 hrs by MTT assay; format: functional, cell-based; settings: NCI-H460, 72 h; method in brief: as §1
MCF7 = test: Growth inhibition of human MCF7 cells after 72 hrs by MTT assay; format: functional, cell-based; settings: MCF7, 72 h
Method in brief: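 Cells were seeded on day 0 at 1 × 10⁴–3 × 10⁴ cells/mL according to doubling time. Percentage of growth was calculated, four parallel samples in three experiments. IC50 was derived by linear regression between the concentrations bracketing PG 50; if none fell below, the result was reported as >highest concentration.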

HeLa [1] = test: Growth inhibition of human HeLa cells after 72 hrs by MTT assay; format: functional, cell-based; method in brief: as §1
SW-620 = test: Growth inhibition of human SW620 cells after 72 hrs by MTT assay; format: functional, cell-based; settings: SW-620, 72 h; method in brief: as §1
HeLa [2] = test: Cell cycle arrest in human HeLa cells assessed as accumulation at S phase at 20 uM after 48 hrs by flow cytometry; format: functional
Method in brief: (§2)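 Seeded 2 × 10⁵ cells per well; compound added after 24 h. At 24, 48 and 72 h post-treatment, attached cells were trypsinized and pooled with floating cells. Cells were PBS-washed, fixed in 70% ethanol, then stained with propidium iodide plus RNase A. DNA histograms came from 20 000 events per sample and gave the phase percentages. At least two experiments were run in triplicate, with Student t-test (p < 0.05).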

HeLa [3] = test: Cell cycle arrest in human HeLa cells assessed as accumulation at G2/M phase at 20 uM after 24 hrs by flow cytometry; format: functional; method in brief: as §2
HeLa [4] = test: Cell cycle arrest in human HeLa cells assessed as accumulation at subG1 phase at 20 uM after 48 hrs by flow cytometry; format: functional; method in brief: as §2
HeLa [5] = test: Cell cycle arrest in human HeLa cells assessed as accumulation at S phase at 20 uM after 24 hrs by flow cytometry; format: functional; method in brief: as §2
HeLa [6] = test: Cell cycle arrest in human HeLa cells assessed as accumulation at subG1 phase at 20 uM after 72 hrs by flow cytometry; format: functional; method in brief: as §2
HeLa [7] = test: Cell cycle arrest in human HeLa cells assessed as accumulation at subG1 phase at 20 uM after 24 hrs by flow cytometry; format: functional; method in brief: as §2
HaCaT = test: Growth inhibition of human HaCaT cells after 72 hrs by MTT assay; format: cell-based; method in brief: as §1
HeLa [8] = test: Cell cycle arrest in human HeLa cells assessed as accumulation at G2/M phase at 20 uM after 72 hrs by flow cytometry; format: functional; method in brief: as §2
HeLa [9] = test: Cell cycle arrest in human HeLa cells assessed as accumulation at G0/G1 phase at 20 uM after 72 hrs by flow cytometry; format: functional; method in brief: as §2
HeLa [10] = test: Cell cycle arrest in human HeLa cells assessed as accumulation at G0/G1 phase at 20 uM after 48 hrs by flow cytometry; format: functional; method in brief: as §2
HeLa [11] = test: Cell cycle arrest in human HeLa cells assessed as accumulation at S phase at 20 uM after 72 hrs by flow cytometry; format: functional; method in brief: as §2
HeLa [12] = test: Cell cycle arrest in human HeLa cells assessed as accumulation at G0/G1 phase at 20 uM after 24 hrs by flow cytometry; format: functional; method in brief: as §2
HeLa [13] = test: Cell cycle arrest in human HeLa cells assessed as accumulation at G2/M phase at 20 uM after 48 hrs by flow cytometry; format: functional; method in brief: as §2
HeLa [14] = test: Cell cycle arrest in human HeLa cells assessed as accumulation at G2/M phase at 10 uM after 48 hrs by flow cytometry; format: functional
Method in brief: (§3)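 HeLa cells seeded at 2 × 10⁵ per well; compound added after 24 h. At 24, 48 and 72 h, attached and floating cells were pooled, PBS-washed, fixed in 70% ethanol, then stained with propidium iodide plus RNase A. Flow cytometry counted 20 000 events, and phase percentages came from DNA histograms. At least two experiments in triplicate; Student t-test (p < 0.05).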

HeLa [15] = test: Cell cycle arrest in human HeLa cells assessed as accumulation at S phase at 10 uM after 24 hrs by flow cytometry; format: functional; method in brief: as §3
HeLa [16] = test: Cell cycle arrest in human HeLa cells assessed as accumulation at subG1 phase at 10 uM after 48 hrs by flow cytometry; format: functional; method in brief: as §3
HeLa [17] = test: Cell cycle arrest in human HeLa cells assessed as accumulation at subG1 phase at 10 uM after 24 hrs by flow cytometry; format: functional; method in brief: as §3
HeLa [18] = test: Cell cycle arrest in human HeLa cells assessed as accumulation at S phase at 10 uM after 72 hrs by flow cytometry; format: functional; method in brief: as §3
HeLa [19] = test: Cell cycle arrest in human HeLa cells assessed as accumulation at G2/M phase at 10 uM after 72 hrs by flow cytometry; format: functional; method in brief: as §3
HeLa [20] = test: Cell cycle arrest in human HeLa cells assessed as accumulation at subG1 phase at 10 uM after 72 hrs by flow cytometry; format: functional; method in brief: as §3
HeLa [21] = test: Cell cycle arrest in human HeLa cells assessed as accumulation at G0/G1 phase at 10 uM after 48 hrs by flow cytometry; format: functional; method in brief: as §3
HeLa [22] = test: Cell cycle arrest in human HeLa cells assessed as accumulation at G0/G1 phase at 10 uM after 24 hrs by flow cytometry; format: functional; method in brief: as §3
HeLa [23] = test: Cell cycle arrest in human HeLa cells assessed as accumulation at S phase at 10 uM after 48 hrs by flow cytometry; format: functional; method in brief: as §3
HeLa [24] = test: Cell cycle arrest in human HeLa cells assessed as accumulation at G2/M phase at 10 uM after 24 hrs by flow cytometry; format: functional; method in brief: as §3
HeLa [25] = test: Cell cycle arrest in human HeLa cells assessed as accumulation at G0/G1 phase at 10 uM after 72 hrs by flow cytometry; format: functional; method in brief: as §3

Row | SMILES | pIC50 (MIA PaCa-2) | pIC50 (NCI-H460) | pIC50 (MCF7) | pIC50 (HeLa [1]) | pIC50 (SW-620) | also measured
1 | N[C@H](CSCC(=O)Nc1c[nH]c(=O)[nH]c1=O)C(=O)O | 4.10 | < 4.00 | < 4.00 | 4.07 | 4.15 | 
2 | COc1ccc(CSCCN(CCSCc2ccc(OC)cc2)CC(=O)Nc2c[nH]c(=O)[nH]c2=O)cc1 | 5.52 | 4.12 | < 4.00 | 5.40 | 4.15 | Activity (HeLa [2]): 27%; Activity (HeLa [3]): 20%; Activity (HeLa [4]): 24%; Activity (HeLa [5]): 24%; Activity (HeLa [6]): 58%; Activity (HeLa [7]): 17%; pIC50 (HaCaT): 5.05; Activity (HeLa [8]): 13%; Activity (HeLa [9]): 43%; Activity (HeLa [10]): 59%; Activity (HeLa [11]): 44%; Activity (HeLa [12]): 56%; Activity (HeLa [13]): 13%
3 | CC(C)(C)OC(=O)NCCNCC(=O)Nc1c[nH]c(=O)[nH]c1=O | 4.30 | < 4.00 | < 4.00 | 4.30 | 4.30 | 
4 | Cc1ccc(S(=O)(=O)Nc2cc[nH]c(=O)n2)cc1 | < 4.00 | < 4.00 | 4.57 | < 4.00 | < 4.00 | 
5 | NCC(=O)Nc1c[nH]c(=O)[nH]c1=O | < 4.00 | < 4.00 | < 4.00 | < 4.00 | < 4.00 | 
6 | O=c1ccn(COC(CO)CO)c(=O)[nH]1 | < 4.00 | < 4.00 | < 4.00 | < 4.00 | < 4.00 | 
7 | Cc1cc(=O)[nH]c(=O)n1COC(CO)CO | < 4.00 | < 4.00 | < 4.00 | < 4.00 | < 4.00 | 
8 | Cn1cc(CO)c(N)nc1=O | < 4.00 | < 4.00 | < 4.00 | < 4.00 | < 4.00 | 
9 | Cn1ccc(N)nc1=O | < 4.00 | < 4.00 | < 4.00 | 4.92 | < 4.00 | 
10 | O=C(CCl)Nc1c[nH]c(=O)[nH]c1=O | 4.77 | 4.85 | 4.82 | 5.40 | 4.92 | Activity (HeLa [2]): 45%; Activity (HeLa [3]): 6%; Activity (HeLa [4]): 14%; Activity (HeLa [5]): 43%; Activity (HeLa [6]): 25%; Activity (HeLa [7]): 12%; pIC50 (HaCaT): < 4.00; Activity (HeLa [8]): 8%; Activity (HeLa [9]): 50%; Activity (HeLa [10]): 48%; Activity (HeLa [11]): 48%; Activity (HeLa [12]): 50%; Activity (HeLa [13]): 7%
11 | CSc1cc[nH]c(=O)n1 | < 4.00 | < 4.00 | < 4.00 | < 4.00 | < 4.00 | 
12 | Nc1cn(COC(CO)CO)c(=O)[nH]c1=O | < 4.00 | < 4.00 | < 4.00 | < 4.00 | < 4.00 | 
13 | O=C(CCl)Nc1cn(COC(CO)CO)c(=O)[nH]c1=O | 4.74 | 4.62 | 4.49 | 4.92 | 4.72 | pIC50 (HaCaT): < 4.00
14 | Cc1c(I)c(=O)[nH]c(=O)n1COC(CO)CO [IODMETACYCLUR] | < 4.00 | < 4.00 | < 4.00 | 4.14 | < 4.00 | 
15 | O=c1[nH]cc(F)c(=O)[nH]1 [FLUOROURACIL] | 5.00 | 5.70 |  | 5.40 | 5.05 | Activity (HeLa [14]): 0%; Activity (HeLa [15]): 39%; Activity (HeLa [16]): 12%; Activity (HeLa [17]): 10%; pIC50 (HaCaT): 6.40; Activity (HeLa [18]): 43%; Activity (HeLa [19]): 0%; Activity (HeLa [20]): 26%; Activity (HeLa [21]): 59%; Activity (HeLa [22]): 60%; Activity (HeLa [23]): 41%; Activity (HeLa [24]): 1%; Activity (HeLa [25]): 57%
16 | O=c1[nH]c(=O)n(COC(CO)CO)cc1O | < 4.00 | < 4.00 | < 4.00 | < 4.00 | < 4.00 | 
17 | O=c1nc(NO)cc[nH]1 [N4-hydroxycytosine] | < 4.00 | < 4.00 | < 4.00 | < 4.00 | < 4.00 | 
18 | O=c1[nH]c(=O)n(COC(CO)CO)cc1I [IODACYCLUR] | < 4.00 | < 4.00 | < 4.00 | 4.52 | < 4.00 | 
19 | Cc1ccc(S(=O)(=O)Nc2ccn(C)c(=O)n2)cc1 | < 4.00 | < 4.00 | < 4.00 | < 4.00 | < 4.00 | 
